Assay results taken from ChEMBL document CHEMBL3600378 (J Med Chem, 2015).

Legend:
Rattus norvegicus [1] = test: Cardiotoxicity in anesthetized Sprague-Dawley rat assessed as increase in heart rate at 3 mg/kg, iv measured for 30 mins relative to control; format: toxicity, organism-based; settings: in vivo, 0.5 h
How it was run: (§1)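 Male Sprague-Dawley rats (200-300 g) were anesthetized with sodium pentobarbital (50 mg/kg i.p. plus 25 mg/kg s.c.). The compound was injected via the cannulated left femoral vein once BP and HR were stable, and HR and MBP were recorded for 30 min. Results are the maximum % increase or decrease from baseline, as mean ± SEM. Where given, silodosin (0.01 mg/kg iv) preceded the compound.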

Rattus norvegicus [2] = test: Cardiotoxicity in anesthetized Sprague-Dawley rat assessed as increase in mean blood pressure at 3 mg/kg, iv measured for 30 mins relative to control; format: toxicity, organism-based; settings: in vivo, 0.5 h; how it was run: as §1
[3] = biological target: T1, Beta-1 adrenergic receptor (Homo sapiens, UniProt P08588); test: Agonist activity at human beta1-adrenergic receptor expressed in CHO cells assessed as increase of cAMP level after 30 mins; format: functional, cell-based
How it was run: (§2)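 Stably transfected CHO cells expressing human β1, β2 or β3 or marmoset β3 receptor were grown in Ham's F-12 with 10% FBS and geneticin, seeded at 2×10⁴ cells/well and grown about 20 h. Cells spent 15 min serum-free, then 30 min with compound in medium containing HEPES and isobutylmethylxanthine. Lysate cAMP was measured by kit. […] EC50 is the half-maximal concentration for each compound.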
Target sequence in this assay (P08588 whole entry): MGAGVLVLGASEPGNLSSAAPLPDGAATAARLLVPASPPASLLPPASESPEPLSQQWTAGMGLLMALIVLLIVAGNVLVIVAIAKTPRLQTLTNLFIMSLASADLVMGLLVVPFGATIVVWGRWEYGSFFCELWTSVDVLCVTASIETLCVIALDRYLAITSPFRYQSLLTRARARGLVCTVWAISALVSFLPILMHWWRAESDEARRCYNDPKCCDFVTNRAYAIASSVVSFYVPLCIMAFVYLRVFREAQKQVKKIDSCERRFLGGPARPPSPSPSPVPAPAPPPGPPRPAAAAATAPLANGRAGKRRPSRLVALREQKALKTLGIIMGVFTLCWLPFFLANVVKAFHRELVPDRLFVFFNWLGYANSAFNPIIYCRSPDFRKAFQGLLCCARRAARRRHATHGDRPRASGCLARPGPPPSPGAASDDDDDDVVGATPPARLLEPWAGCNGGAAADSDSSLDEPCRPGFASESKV

[4] = biological target: T2, Alpha-2B adrenergic receptor (Homo sapiens, UniProt P18089); test: Agonist activity at human alpha2B-adrenergic receptor
T2 sequence (P18089 whole entry): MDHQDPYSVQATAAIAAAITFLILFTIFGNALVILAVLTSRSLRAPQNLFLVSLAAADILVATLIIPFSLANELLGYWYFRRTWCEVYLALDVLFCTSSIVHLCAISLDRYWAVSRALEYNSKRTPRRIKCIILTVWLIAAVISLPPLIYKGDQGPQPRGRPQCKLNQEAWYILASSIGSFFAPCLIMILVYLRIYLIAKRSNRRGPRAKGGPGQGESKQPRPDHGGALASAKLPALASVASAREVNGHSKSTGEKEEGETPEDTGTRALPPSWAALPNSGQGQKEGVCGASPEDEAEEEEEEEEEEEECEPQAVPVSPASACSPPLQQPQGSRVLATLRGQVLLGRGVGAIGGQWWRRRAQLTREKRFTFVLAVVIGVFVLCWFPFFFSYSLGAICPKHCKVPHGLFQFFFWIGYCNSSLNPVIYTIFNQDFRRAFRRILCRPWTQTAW

[5] = biological target: T1, Beta-1 adrenergic receptor; test: Intrinsic activity at human beta1-adrenergic receptor expressed in CHO cells assessed as increase of cAMP level after 30 mins relative to isoproterenol; format: functional, cell-based; how it was run: as §2
Target sequence in this assay (P08588 whole entry, looked up): as the sequence (P08588 whole entry) above

Rattus norvegicus [6] = test: Cardiotoxicity in anesthetized Sprague-Dawley rat assessed as decrease in heart rate at 3 mg/kg, iv measured for 30 mins relative to control; format: toxicity, organism-based; design: scale not given: the % may be the effect or the level left; settings: in vivo, 0.5 h; how it was run: as §1
[7] = biological target: T3, Alpha-1A adrenergic receptor (Homo sapiens) (UniProt P35348); test: Intrinsic activity at human alpha1A-adrenergic receptor expressed in HEK293 cells assessed as calcium flux by fluorescence assay relative to norepinephrine; format: functional, cell-based
T3 sequence (whole entry): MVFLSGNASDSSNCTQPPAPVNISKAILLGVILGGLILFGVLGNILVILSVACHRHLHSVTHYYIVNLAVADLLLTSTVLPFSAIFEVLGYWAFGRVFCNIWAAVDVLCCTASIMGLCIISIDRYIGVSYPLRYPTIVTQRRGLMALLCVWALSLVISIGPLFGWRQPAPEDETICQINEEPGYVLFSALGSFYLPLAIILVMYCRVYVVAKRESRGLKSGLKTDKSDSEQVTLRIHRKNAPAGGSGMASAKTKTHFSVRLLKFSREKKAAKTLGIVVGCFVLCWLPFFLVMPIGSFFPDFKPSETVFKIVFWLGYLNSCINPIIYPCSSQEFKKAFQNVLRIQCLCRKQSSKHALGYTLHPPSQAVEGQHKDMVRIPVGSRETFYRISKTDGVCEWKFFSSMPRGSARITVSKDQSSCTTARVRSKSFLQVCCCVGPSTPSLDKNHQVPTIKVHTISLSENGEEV

Homo sapiens = species: Homo sapiens; test: Selectivity ratio of EC50 for human beta2-adrenergic receptor to EC50 for human beta3-adrenergic receptor
[8] = biological target: Beta-3 adrenergic receptor (Homo sapiens, UniProt P13945); test: Agonist activity at human recombinant beta3-adrenergic receptor expressed in CHO cells assessed as increase of cAMP level after 30 mins; format: functional, cell-based
[9] = biological target: T4, Alpha-1B adrenergic receptor (Homo sapiens, UniProt P35368); test: Agonist activity at human alpha1B-adrenergic receptor
T4 sequence (P35368 whole entry): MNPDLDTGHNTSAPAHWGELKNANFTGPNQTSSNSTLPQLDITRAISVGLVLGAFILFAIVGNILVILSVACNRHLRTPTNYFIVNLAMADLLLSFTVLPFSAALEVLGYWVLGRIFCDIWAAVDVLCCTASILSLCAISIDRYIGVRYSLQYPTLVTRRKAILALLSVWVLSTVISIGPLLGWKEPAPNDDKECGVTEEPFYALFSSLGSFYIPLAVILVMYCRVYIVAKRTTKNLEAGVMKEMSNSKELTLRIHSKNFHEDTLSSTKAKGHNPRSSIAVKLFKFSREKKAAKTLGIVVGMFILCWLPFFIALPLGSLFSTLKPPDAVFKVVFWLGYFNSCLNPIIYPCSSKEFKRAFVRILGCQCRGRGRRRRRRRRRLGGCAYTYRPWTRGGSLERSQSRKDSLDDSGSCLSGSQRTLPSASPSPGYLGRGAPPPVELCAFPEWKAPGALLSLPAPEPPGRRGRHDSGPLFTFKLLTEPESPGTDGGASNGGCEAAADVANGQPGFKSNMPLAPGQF

Beta-3 adrenergic receptor, sequence (P13945 whole entry): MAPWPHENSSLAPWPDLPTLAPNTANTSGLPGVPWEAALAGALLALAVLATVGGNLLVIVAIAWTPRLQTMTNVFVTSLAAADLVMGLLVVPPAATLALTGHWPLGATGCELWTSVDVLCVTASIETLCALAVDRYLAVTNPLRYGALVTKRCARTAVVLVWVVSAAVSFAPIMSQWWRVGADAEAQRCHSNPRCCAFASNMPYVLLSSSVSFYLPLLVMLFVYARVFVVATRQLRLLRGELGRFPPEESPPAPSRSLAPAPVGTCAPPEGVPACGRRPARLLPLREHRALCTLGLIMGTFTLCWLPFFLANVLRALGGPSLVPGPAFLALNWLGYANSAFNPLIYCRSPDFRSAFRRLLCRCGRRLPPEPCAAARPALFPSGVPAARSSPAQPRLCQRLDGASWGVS

With `Cc1n[nH]c2cc(OCCNC[C@H](O)c3cccc(NS(C)(=O)=O)c3)ccc12` the Activity (Rattus norvegicus [1]) was 7.9%, the Activity (Rattus norvegicus [2]) was 24.2% and the EC50 [3] was over 10 µM. The EC50 [4] was over 10 µM, the Intrinsic activity [5] was 6% and the Activity (Rattus norvegicus [6]) was 8.8%. It also gave an Intrinsic activity [7] of 71%, a Ratio EC50 (Homo sapiens) of over 476 and an EC50 [8] of 0.021 µM. For the same compound, the EC50 [9] was over 10 µM.
